Data on four molecules can be found in ChEMBL document CHEMBL3745654, “N-Alkylated arylsulfonamides of (aryloxy)ethyl piperidines: 5-HT(7) receptor selectivity versus multireceptor profile” (Bioorg Med Chem, 2016).

The source made the active and inactive calls. The rule behind the calls is not given here.

For series [1], the target named is T1, Adrenergic receptor alpha-1 (Rattus norvegicus, UniProt P15823+P23944+P43140).
T1 sequence (P15823 whole entry): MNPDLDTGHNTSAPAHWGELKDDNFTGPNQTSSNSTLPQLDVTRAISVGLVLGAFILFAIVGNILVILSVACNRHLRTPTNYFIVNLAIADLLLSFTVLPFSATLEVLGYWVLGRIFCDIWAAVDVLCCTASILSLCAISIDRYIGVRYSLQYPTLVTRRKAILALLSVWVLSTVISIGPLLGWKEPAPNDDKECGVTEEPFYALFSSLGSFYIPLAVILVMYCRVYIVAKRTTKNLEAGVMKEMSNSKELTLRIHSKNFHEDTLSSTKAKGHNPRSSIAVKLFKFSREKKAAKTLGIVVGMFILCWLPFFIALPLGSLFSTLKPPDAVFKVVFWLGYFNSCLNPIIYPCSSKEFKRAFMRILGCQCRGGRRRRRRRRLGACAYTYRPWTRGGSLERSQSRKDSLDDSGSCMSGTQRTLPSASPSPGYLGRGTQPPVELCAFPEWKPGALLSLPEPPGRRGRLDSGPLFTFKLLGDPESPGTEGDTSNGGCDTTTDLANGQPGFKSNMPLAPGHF
T1 sequence (P23944 whole entry): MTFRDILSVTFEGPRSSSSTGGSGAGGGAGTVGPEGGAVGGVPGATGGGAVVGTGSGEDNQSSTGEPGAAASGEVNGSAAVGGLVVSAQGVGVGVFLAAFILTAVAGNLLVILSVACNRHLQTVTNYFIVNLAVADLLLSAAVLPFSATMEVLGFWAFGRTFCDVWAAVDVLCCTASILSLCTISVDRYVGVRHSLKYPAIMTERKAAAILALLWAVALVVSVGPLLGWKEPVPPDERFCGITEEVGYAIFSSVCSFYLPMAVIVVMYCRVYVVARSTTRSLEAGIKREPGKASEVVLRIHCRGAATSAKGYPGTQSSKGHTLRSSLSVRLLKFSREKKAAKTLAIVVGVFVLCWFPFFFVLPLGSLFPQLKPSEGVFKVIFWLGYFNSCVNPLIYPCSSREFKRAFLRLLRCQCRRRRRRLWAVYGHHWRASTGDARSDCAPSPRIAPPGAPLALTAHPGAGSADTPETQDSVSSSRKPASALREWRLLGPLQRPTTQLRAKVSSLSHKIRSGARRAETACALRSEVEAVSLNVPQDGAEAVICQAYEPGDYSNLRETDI
T1 sequence (P43140 whole entry): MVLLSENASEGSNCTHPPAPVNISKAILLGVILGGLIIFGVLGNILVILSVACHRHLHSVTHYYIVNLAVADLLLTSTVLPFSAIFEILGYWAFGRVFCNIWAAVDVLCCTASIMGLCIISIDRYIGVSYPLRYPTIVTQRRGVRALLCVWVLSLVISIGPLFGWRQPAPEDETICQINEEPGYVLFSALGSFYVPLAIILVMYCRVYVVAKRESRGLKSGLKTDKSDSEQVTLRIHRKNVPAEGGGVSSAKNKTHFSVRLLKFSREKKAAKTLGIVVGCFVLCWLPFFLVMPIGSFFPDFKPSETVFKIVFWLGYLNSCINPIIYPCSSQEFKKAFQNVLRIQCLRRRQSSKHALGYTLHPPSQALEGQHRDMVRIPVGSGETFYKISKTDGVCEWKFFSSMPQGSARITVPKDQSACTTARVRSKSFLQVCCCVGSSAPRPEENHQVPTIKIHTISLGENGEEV
The series can be described thus: Displacement of [3H]-Prazosin form rat cerebral cortex alpha-1 adrenergic receptor after 60 mins by scintillation counting method. It is filed as tissue-based. Put shortly:
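Rat cerebral cortex membranes incubated with [3H]-prazosin (22 Ci/mmol; 0.6 nM). Compound tested at seven or eight concentrations (1 nM upward). Ki calculated by Cheng–Prusoff.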
In general terms: In a radioligand displacement assay an active substance lowers the binding of a labelled ligand.

Series [2] can be described thus: Drug metabolism in mouse liver microsomes assessed as retention time of hydroxylated metabolite at 20 uM at pH 7.4 incubated for 15 mins by UPLC/MS analysis in presence of NADPH. The note with it: pH 7.4, 0.25 h. It is filed as ADME. Put shortly:
(§1)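 Compound (20 µM) incubated with mouse liver microsomes (0.2 mg/ml) in 100 mM potassium phosphate, pH 7.4, 37 °C. Reaction started with NADPH-regenerating system; blank without NADPH run in parallel. Sampling at 5, 15, 30 and 60 min (some to 120 min), in duplicate. Levallorphan internal standard; UPLC/MS quantitation. t1/2 from ln % remaining vs time.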
Background: Liver microsomes are a subcellular fraction often used to study metabolism.

In a further series the test system is Mus musculus. Briefly: Toxicity in Swiss albino mouse assessed as effect on spontaneous locomotor activity at 1.25 mg/kg, ip dosed 60 mins before test measured after 2 to 6 mins. It is filed as organism-based. The note with it: in vivo.
In series [3] the test system is Rattus norvegicus. Briefly: Pro-cognitive effect in ip dosed Sprague-Dawley rat assessed as amelioration of PCP-induced memory deficit dosed 1 hr and 15 mins before familiarization phase by novel object recognition test. It counts as functional. The note with it: for minimal effective dose: read-out: MED. The procedure, abridged: (§2)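 Male Sprague–Dawley rats (~250 g), 7–12 per group, PCP-induced deficit model. Compounds ip 1 h and 15 min before T1. Day 1: 5-min arena habituation. Day 2: two 3-min trials 1 h apart, with two identical objects, then one replaced by a novel object. Exploration and distance video-tracked; discrimination index computed; ANOVA with Newman–Keuls.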

The subject of series [4] is Rattus norvegicus. Briefly: Effect on exploratory activity in PCP-treated Sprague-Dawley rat at 1 mg/kg, ip dosed 1 hr and 15 mins before familiarization phase by novel object recognition test. It is filed as functional, organism-based. The procedure, abridged:
as §2

For series [5], the target named is 5-hydroxytryptamine receptor 7 (Homo sapiens, UniProt P34969). Briefly: Displacement of [3H]-5-CT from human 5-HT7B receptor expressed in HEK293 cells incubated for 1 hr. It counts as cell-based. The procedure, abridged: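 Membranes from HEK293 cells stably expressing human 5-HT7b receptor, with [3H]-5-CT (39.2 Ci/mmol). Buffer: 50 mM Tris-HCl, 4 mM MgCl2, pargyline, 0.1% ascorbate. Incubation 1 h at 37 °C, then rapid filtration and counting of filter radioactivity. Non-specific binding defined with 5-HT. Triplicates at 7–8 concentrations (10^-11 to 10^-4 M). Ki by Cheng–Prusoff.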
Sequence of 5-hydroxytryptamine receptor 7 (P34969 whole entry): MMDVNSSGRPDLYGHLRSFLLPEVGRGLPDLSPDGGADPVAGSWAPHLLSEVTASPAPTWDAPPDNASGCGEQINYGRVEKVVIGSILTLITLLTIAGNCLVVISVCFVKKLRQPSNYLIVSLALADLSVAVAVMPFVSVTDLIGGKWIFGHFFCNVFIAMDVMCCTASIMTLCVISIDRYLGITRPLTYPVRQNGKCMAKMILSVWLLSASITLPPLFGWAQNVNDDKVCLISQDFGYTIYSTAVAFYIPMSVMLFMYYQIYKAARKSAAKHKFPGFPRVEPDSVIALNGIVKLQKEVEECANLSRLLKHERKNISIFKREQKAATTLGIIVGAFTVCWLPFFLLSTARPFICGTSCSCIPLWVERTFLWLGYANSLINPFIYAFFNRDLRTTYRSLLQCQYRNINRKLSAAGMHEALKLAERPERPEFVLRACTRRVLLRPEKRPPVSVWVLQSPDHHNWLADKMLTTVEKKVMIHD

Series [6] has as its target D(3) dopamine receptor (Homo sapiens) (UniProt P35462). Briefly: […] human dopamine D3 receptor expressed in CHO cells assessed as inhibition of dopamine-induced cAMP level at 1 uM after 30 mins by HTRF method. It counts as cell-based. For orientation: Changes in cAMP serve as a functional read-out for many G protein-coupled receptors.
In series [7] the target is 5-hydroxytryptamine receptor 2A (Homo sapiens, UniProt P28223). The series can be described thus: Antagonist activity at human 5-HT2A receptor expressed in HEK293 cells assessed as inhibition of serotonin-induced inositol-1-phosphate accumulation at 1 uM after 30 mins by HTRF assay. It counts as functional, cell-based. Put shortly:
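Cellular functional antagonist assay in HEK293 cells stably expressing human 5-HT2A receptor, run externally. Inhibition of control agonist response (serotonin 100 nM) measured with compound at 10^-6 M.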

A further series concerns the target D(2) dopamine receptor (Homo sapiens, UniProt P14416). Briefly: Antagonist activity at human dopamine D2L receptor expressed in HEK293 cells assessed as inhibition of dopamine-induced cAMP level at 1 uM. It is filed as functional, cell-based. Put shortly:
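Cellular functional cAMP antagonist assay in HEK293 cells, run externally. Inhibition of control agonist response (dopamine 30 nM) measured with compound at 10^-6 M.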

Series [8] can be described thus: Drug metabolism in mouse liver microsomes assessed as retention time of N-dealkylated metabolite at 20 uM at pH 7.4 incubated for 15 mins by UPLC/MS analysis in presence of NADPH. It counts as ADME. The note with it: pH 7.4, 0.25 h. Put shortly:
as §1

Sequence of D(2) dopamine receptor (P14416 whole entry): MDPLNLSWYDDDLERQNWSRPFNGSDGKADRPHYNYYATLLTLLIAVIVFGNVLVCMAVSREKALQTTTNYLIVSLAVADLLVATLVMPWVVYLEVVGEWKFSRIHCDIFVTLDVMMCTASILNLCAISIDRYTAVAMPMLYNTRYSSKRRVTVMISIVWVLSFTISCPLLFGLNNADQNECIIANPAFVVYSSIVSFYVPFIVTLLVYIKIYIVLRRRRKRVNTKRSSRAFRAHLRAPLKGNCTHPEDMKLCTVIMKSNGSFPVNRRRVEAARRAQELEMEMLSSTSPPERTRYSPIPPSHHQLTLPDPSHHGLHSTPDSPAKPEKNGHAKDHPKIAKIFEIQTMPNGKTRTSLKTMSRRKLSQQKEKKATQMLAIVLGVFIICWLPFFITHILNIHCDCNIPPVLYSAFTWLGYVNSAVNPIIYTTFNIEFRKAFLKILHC
Sequence of 5-hydroxytryptamine receptor 2A (P28223 whole entry): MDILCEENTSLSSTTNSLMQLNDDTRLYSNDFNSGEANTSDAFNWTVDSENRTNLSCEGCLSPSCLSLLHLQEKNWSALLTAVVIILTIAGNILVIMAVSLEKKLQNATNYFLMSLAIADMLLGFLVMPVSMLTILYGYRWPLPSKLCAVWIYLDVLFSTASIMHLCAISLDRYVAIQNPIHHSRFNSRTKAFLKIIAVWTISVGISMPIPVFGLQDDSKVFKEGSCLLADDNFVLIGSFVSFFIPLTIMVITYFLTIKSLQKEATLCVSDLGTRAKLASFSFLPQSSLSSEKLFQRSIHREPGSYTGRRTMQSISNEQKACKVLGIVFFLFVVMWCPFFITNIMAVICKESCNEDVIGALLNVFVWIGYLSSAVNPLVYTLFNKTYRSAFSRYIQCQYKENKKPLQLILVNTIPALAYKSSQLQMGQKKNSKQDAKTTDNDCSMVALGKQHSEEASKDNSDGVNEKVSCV
Sequence of D(3) dopamine receptor (Homo sapiens) (P35462 whole entry): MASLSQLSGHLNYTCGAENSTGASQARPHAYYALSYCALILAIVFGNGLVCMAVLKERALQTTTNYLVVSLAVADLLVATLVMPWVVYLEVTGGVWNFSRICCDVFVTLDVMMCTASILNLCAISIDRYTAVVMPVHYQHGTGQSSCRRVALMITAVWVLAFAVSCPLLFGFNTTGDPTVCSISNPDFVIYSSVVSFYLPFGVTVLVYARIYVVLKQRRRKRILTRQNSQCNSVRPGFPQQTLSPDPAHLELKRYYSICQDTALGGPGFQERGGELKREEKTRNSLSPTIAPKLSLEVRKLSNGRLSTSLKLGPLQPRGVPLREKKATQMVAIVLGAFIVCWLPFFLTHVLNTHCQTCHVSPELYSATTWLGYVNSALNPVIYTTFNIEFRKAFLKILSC

Turning to `Cn1cc(S(=O)(=O)N(CC2CC2)C2CCN(CCOc3ccccc3C(C)(C)C)CC2)cn1`, the values for the Ki in series [1] and in [5] were more than 300 nM and 49 nM, respectively. In addition, in series [2], the Retention_time is 4.72 min. In addition, the Activity result with Mus musculus was “Non-toxic”; in the series with Rattus norvegicus [3] it was “Dose-dependent effect”. Besides, the minimal effective dose in the series with Rattus norvegicus [3] worked out at 1 mg/kg. In addition, the outcome in the series on Rattus norvegicus [4] was inactive.

Regarding `CN(C1CCN(CCOc2ccccc2C(C)(C)C)CC1)S(=O)(=O)c1cnn(C)c1`, the Ki in series [1] is more than 300 nM; in series [5], 58 nM. For the same molecule, the Retention_time in [2] was 4.09 min.

For the molecule `Cn1cc(S(=O)(=O)N(CC2CC2)C2CCN(CCOc3ccccc3-c3ccccc3)CC2)cn1`, the values for the Ki in series [1] and in series [5] were more than 300 nM and 10 nM, respectively. The results for the Activity entry with Mus musculus and in the series with Rattus norvegicus [3] were “Non-toxic” and “Dose-dependent effect”, respectively. In the series on Rattus norvegicus [3], the minimal effective dose amounted to 1 mg/kg. In addition, the outcome in the series with Rattus norvegicus [4] was inactive. Further, the values for the inhibition (in series [6]; in [7]; at D(2) dopamine receptor) were more than 91%, 94% and 94%, respectively. In addition, the Retention_time in [8] came out at 4.59 min.

In the case of `CN(C1CCN(CCOc2ccccc2-c2ccccc2)CC1)S(=O)(=O)c1cnn(C)c1`, the Ki in series [1] is more than 300 nM; in [5], 7 nM. The inhibition was more than 91% in series [6], 85% in [7] and 93% at D(2) dopamine receptor. For the same molecule, the Retention_time in series [8] turned out to be 4.64 min.

As usually defined, the Ki is a dissociation constant, usually derived from enzyme kinetics or from competition with a known ligand. Low readings indicate higher affinity, high ones lower affinity. As a reminder, the inhibition is the drop in the measured response relative to a control, in per cent.
